ChEMBL document CHEMBL4014347, “Targeting Mycolic Acid Transport by Indole-2-carboxamides for the Treatment of Mycobacterium abscessus Infections” (J Med Chem, 2017)
Values after ≈ are worked out from the molar mass of the structure shown.

Legend:
[1] = test system: Mycobacteroides abscessus; assay: Antibacterial activity against Mycobacterium abscessus CIP104536 after 3 to 5 days by two fold serial dilution method; type: functional
Summary of the method: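 Broth microdilution per CLSI in cation-adjusted Mueller–Hinton broth; exponential-phase inoculum 5 × 10^6 CFU/mL; two-fold serial dilutions from highest concentration, solvent wells as control; 30 °C for 3−5 days; MIC read visually and confirmed by absorbance at 560 nm; triplicate on three independent occasions.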

[2] = test system: Mycobacterium tuberculosis; assay: Antibacterial activity against Mycobacterium tuberculosis by AlamarBlue assay; type: functional
[3] = Selectivity index, ratio of IC50 for African green monkey Vero cells to MIC for Mycobacterium abscessus CIP104536; type: toxicity; conditions: read-out: Selectivity Index
[4] = test system: Vero; assay: Cytotoxicity against African green monkey Vero cells; type: cell-based; conditions: Chlorocebus sabaeus
[5] = Selectivity index, ratio of IC50 for African green monkey Vero cells to MIC=<90 for Mycobacterium tuberculosis; type: toxicity; conditions: read-out: Selectivity Index

Row | Structure (SMILES) | MIC [1] [µg/mL] | MIC=<90 [2] [µg/mL] | selectivity ratio [3] | IC50 [4] [µg/mL] | selectivity ratio [5]
1 | CCCCCCCCNC(=O)c1cc2c(Cl)cc(Cl)cc2[nH]1 | > 32 | 128 (≈ 375 µM) |  |  | 
2 | COc1cc(OC)c2cc(C(=O)NC3CCCCCC3)[nH]c2c1 | 1 (≈ 3.16 µM) | 0.0625 (≈ 0.198 µM) |  |  | 
3 | C[C@@H]1[C@@H](NC(=O)c2cc3c(Cl)cc(Cl)cc3[nH]2)C[C@H]2C[C@@H]1C2(C)C | 128 (≈ 350 µM) | 0.0078 (≈ 0.0214 µM) | 0.125 | 16 (≈ 43.8 µM) | 2050
4 | CO[C@H]1/C=C/O[C@@]2(C)Oc3c(C)c(O)c4c(O)c(c(/C=N/N5CCN(C)CC5)c(O)c4c3C2=O)NC(=O)/C(C)=C\C=C\[C@H](C)[C@H](O)[C@@H](C)[C@@H](O)[C@@H](C)[C@H](OC(C)=O)[C@@H]1C [RIFAMPIN] |  |  |  | > 256 | 
5 | Cc1cc(C)c2cc(C(=O)NC34CC5CC(CC(C5)C3)C4)oc2c1 | 1 (≈ 3.09 µM) | 1 (≈ 3.09 µM) |  |  | 
6 | Cc1cc(C)c2cc(CNC3CCCCCCC3)[nH]c2c1 | 0.5 (≈ 1.76 µM) | 0.125 (≈ 0.439 µM) |  |  | 
7 | C[C@@H]1[C@@H](NC(=O)c2cc3c(F)cc(F)cc3[nH]2)C[C@H]2C[C@@H]1C2(C)C | 32 (≈ 96.3 µM) | 0.0039 (≈ 0.0117 µM) | ≥ 2 | ≥ 64 | ≥ 16400
8 | O=C(NC12CC3CC(CC(C3)C1)C2)c1cc2ccc(Br)cc2[nH]1 | 16 (≈ 42.9 µM) | 0.0156 (≈ 0.0418 µM) | ≥ 4 | ≥ 64 | ≥ 4100
9 | Cc1cc(C)c2cc(C(=O)NC3CCCCCC3)[nH]c2c1 | 0.125 (≈ 0.44 µM) | 0.0039 (≈ 0.0137 µM) | 128 | 16 (≈ 56.3 µM) | 4100
10 | O=C(NC1CCCCCCC1)c1cc2c(C(F)(F)F)cc(C(F)(F)F)cc2[nH]1 | 0.5 (≈ 1.23 µM) | 0.0156 (≈ 0.0384 µM) |  |  | 
11 | O=C(Nc1nc2ccc(OC(F)(F)F)cc2s1)C1CCCCCC1 | > 32 | 128 (≈ 357 µM) |  |  | 
12 | O=C(NC1CCC2(CCCCC2)CC1)c1cc2c(Cl)cc(Cl)cc2[nH]1 | > 32 | 0.001953 (≈ 0.00515 µM) | ≥ 2 | ≥ 64 | ≥ 32800
13 | O=C(NC1CCCCCCC1)c1cc2cc(Cl)ccc2o1 | 0.5 (≈ 1.64 µM) | 8 (≈ 26.2 µM) |  |  | 
14 | Cc1cc(C)c2[nH]c(C(=O)NC3CCCCCC3)cc2c1 | 0.25 (≈ 0.879 µM) | 0.0625 (≈ 0.22 µM) |  |  | 
15 | Cc1ccc2cc(C(=O)NC3CCCCCC3)[nH]c2c1 | 0.25 (≈ 0.925 µM) | 0.0313 (≈ 0.116 µM) |  |  | 
